Reference: ChEMBL document CHEMBL5724801, “EUbOPEN Chemogenomics Library - Multiplex” (2024)
“And” between values parts separate entries of the source, which are not always exact repeats. Identical values can stand only once.

Legend:
HEK-293T = assay: Multiplex assay against HEK293T; assay type: toxicity, cell-based; settings: human
Outline: (§1)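 At seeding, live cells were stained with Hoechst33342, BioTracker Green Microtubule Cytoskeleton Dye, MitoTracker Red and Annexin V Alexa Fluor 680. After compound addition they were imaged on a CQ1 microscope at 37°C and 5% CO2, and CellPathfinder machine-learning gating sorted them into Hoechst high-intensity objects or normal cells, with normal cells further split into healthy, pyknosed or fragmented nuclei and pyknosed cells into mitotic or apoptotic. Tubulin, mitochondrial-mass and membrane-permeability phenotypes are given as per cents of cells with healthy nuclei.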

U2OS = assay: Multiplex assay against U2OS; assay type: toxicity, cell-based; settings: human; outline: as §1
[1] = 24 h, 10 µM, compound concentration 10 uM
[2] = 48 h, 1 µM, compound concentration 1 uM
[3] = 48 h, 10 µM, compound concentration 10 uM
[4] = 12 h, 1 µM, compound concentration 1 uM
[5] = 12 h, 10 µM, compound concentration 10 uM
[6] = 24 h, 1 µM, compound concentration 1 uM

CN(C)C(=O)Cn1cc(-c2ccc(-c3nnc4ccccn34)cc2)cn1
Population Fragmented Nuclei (%) (HEK-293T; [1]): 7% and 13%
Population Healthy Nuclei (%) (HEK-293T; [1]): 78% and 79%
Population Hoechst High Intensity Objects (%) (HEK-293T; [1]): 4% and 7%
Population Membrane Permeable-Phenotype (%) (HEK-293T; [1]): 0%
Population Mitochondria Different-Phenotype (%) (HEK-293T; [1]): 44% and 39%
Population Mitotic Cells (%) (HEK-293T; [1]): 64% and 38%
Population Normal (%) (HEK-293T; [1]): 95% and 92%
Population Pyknosed Nuclei (%) (HEK-293T; [1]): 13% and 7%
Population Tubulin-Different-Phenotype (%) (HEK-293T; [1]): 27% and 11%
Total Cell Count (HEK-293T; [1]): 506 and 425
Population Apoptotic (%) (HEK-293T; [2]): 18% and 32%
Population Fragmented Nuclei (%) (HEK-293T; [2]): 11%
Population Healthy Nuclei (%) (HEK-293T; [2]): 81% and 80%
Population Hoechst High Intensity Objects (%) (HEK-293T; [2]): 3% and 4%
Population Membrane Permeable-Phenotype (%) (HEK-293T; [2]): 0%
Population Mitochondria Different-Phenotype (%) (HEK-293T; [2]): 20% and 22%
Population Mitotic Cells (%) (HEK-293T; [2]): 81% and 67%
Population Normal (%) (HEK-293T; [2]): 96% and 95%
Population Pyknosed Nuclei (%) (HEK-293T; [2]): 6% and 7%
Population Tubulin-Different-Phenotype (%) (HEK-293T; [2]): 13% and 12%
Total Cell Count (HEK-293T; [2]): 946 and 572
Population Apoptotic (%) (HEK-293T; [3]): 30% and 37%
Population Fragmented Nuclei (%) (HEK-293T; [3]): 18% and 14%
Population Healthy Nuclei (%) (HEK-293T; [3]): 74% and 79%
Population Hoechst High Intensity Objects (%) (HEK-293T; [3]): 5% and 2%
Population Membrane Permeable-Phenotype (%) (HEK-293T; [3]): 0%
Population Mitochondria Different-Phenotype (%) (HEK-293T; [3]): 24% and 27%
Population Mitotic Cells (%) (HEK-293T; [3]): 69% and 62%
Population Normal (%) (HEK-293T; [3]): 94% and 97%
Population Pyknosed Nuclei (%) (HEK-293T; [3]): 6% and 5%
Population Tubulin-Different-Phenotype (%) (HEK-293T; [3]): 14% and 12%
Total Cell Count (HEK-293T; [3]): 753 and 616
Population Apoptotic (%) (U2OS; [4]): 90%
Population Fragmented Nuclei (%) (U2OS; [4]): 25% and 22%
Population Healthy Nuclei (%) (U2OS; [4]): 66% and 68%
Population Hoechst High Intensity Objects (%) (U2OS; [4]): 1% and 0%
Population Membrane Permeable-Phenotype (%) (U2OS; [4]): 6% and 3%
Population Mitochondria Different-Phenotype (%) (U2OS; [4]): 1% and 6%
Population Mitotic Cells (%) (U2OS; [4]): 9%
Population Normal (%) (U2OS; [4]): 98% and 99%
Population Pyknosed Nuclei (%) (U2OS; [4]): 8% and 9%
Population Tubulin-Different-Phenotype (%) (U2OS; [4]): 3% and 4%
Total Cell Count (U2OS; [4]): 251 and 123
Population Apoptotic (%) (U2OS; [5]): 95% and 90%
Population Fragmented Nuclei (%) (U2OS; [5]): 26% and 11%
Population Healthy Nuclei (%) (U2OS; [5]): 65% and 81%
Population Hoechst High Intensity Objects (%) (U2OS; [5]): 1%
Population Membrane Permeable-Phenotype (%) (U2OS; [5]): 4%
Population Mitochondria Different-Phenotype (%) (U2OS; [5]): 1% and 0%
Population Mitotic Cells (%) (U2OS; [5]): 4% and 10%
Population Normal (%) (U2OS; [5]): 98%
Population Pyknosed Nuclei (%) (U2OS; [5]): 7%
Population Tubulin-Different-Phenotype (%) (U2OS; [5]): 3%
Total Cell Count (U2OS; [5]): 298 and 140
Population Apoptotic (%) (U2OS; [6]): 94% and 100%
Population Fragmented Nuclei (%) (U2OS; [6]): 22% and 17%
Population Healthy Nuclei (%) (U2OS; [6]): 71% and 74%
Population Hoechst High Intensity Objects (%) (U2OS; [6]): 0%
Population Membrane Permeable-Phenotype (%) (U2OS; [6]): 4% and 7%
Population Mitochondria Different-Phenotype (%) (U2OS; [6]): 2% and 7%
Population Mitotic Cells (%) (U2OS; [6]): 5% and 0%
Population Normal (%) (U2OS; [6]): 99% and 100%
Population Pyknosed Nuclei (%) (U2OS; [6]): 5% and 8%
Population Tubulin-Different-Phenotype (%) (U2OS; [6]): 1% and 4%
Total Cell Count (U2OS; [6]): 315 and 131
Population Apoptotic (%) (U2OS; [1]): 86% and 87%
Population Fragmented Nuclei (%) (U2OS; [1]): 22% and 10%
Population Healthy Nuclei (%) (U2OS; [1]): 66% and 85%
Population Hoechst High Intensity Objects (%) (U2OS; [1]): 2% and 1%
Population Membrane Permeable-Phenotype (%) (U2OS; [1]): 4% and 7%
Population Mitochondria Different-Phenotype (%) (U2OS; [1]): 1%
Population Mitotic Cells (%) (U2OS; [1]): 13% and 12%
Population Normal (%) (U2OS; [1]): 97% and 98%
Population Pyknosed Nuclei (%) (U2OS; [1]): 11% and 4%
Population Tubulin-Different-Phenotype (%) (U2OS; [1]): 2% and 3%
Total Cell Count (U2OS; [1]): 333 and 180
Population Apoptotic (%) (U2OS; [2]): 87% and 93%
Population Fragmented Nuclei (%) (U2OS; [2]): 16% and 11%
Population Healthy Nuclei (%) (U2OS; [2]): 75% and 67%
Population Hoechst High Intensity Objects (%) (U2OS; [2]): 2%
Population Membrane Permeable-Phenotype (%) (U2OS; [2]): 4% and 7%
Population Mitochondria Different-Phenotype (%) (U2OS; [2]): 2% and 3%
Population Mitotic Cells (%) (U2OS; [2]): 12% and 6%
Population Normal (%) (U2OS; [2]): 97%
Population Pyknosed Nuclei (%) (U2OS; [2]): 7% and 20%
Population Tubulin-Different-Phenotype (%) (U2OS; [2]): 1% and 3%
Total Cell Count (U2OS; [2]): 426 and 158
Population Apoptotic (%) (U2OS; [3]): 95% and 85%
Population Fragmented Nuclei (%) (U2OS; [3]): 21% and 8%
Population Healthy Nuclei (%) (U2OS; [3]): 67% and 81%
Population Hoechst High Intensity Objects (%) (U2OS; [3]): 3% and 2%
Population Membrane Permeable-Phenotype (%) (U2OS; [3]): 8% and 6%
Population Mitochondria Different-Phenotype (%) (U2OS; [3]): 4% and 2%
Population Mitotic Cells (%) (U2OS; [3]): 4% and 14%
Population Normal (%) (U2OS; [3]): 96% and 97%
Population Pyknosed Nuclei (%) (U2OS; [3]): 11% and 9%
Population Tubulin-Different-Phenotype (%) (U2OS; [3]): 4% and 2%
Total Cell Count (U2OS; [3]): 418 and 284
